Results pooled from the literature.
TYK2 JH2: Non-receptor tyrosine-protein kinase TYK2, JH2 (TYK2, Homo sapiens, UniProt P29597)
TYK2: Non-receptor tyrosine-protein kinase TYK2 (TYK2, Homo sapiens, UniProt P29597)

Cn1cncc1[C@@](O)(COc1ccc(C#N)cc1-c1ccc(OC(F)(F)F)cc1)c1ccc(C#N)cc1 — remaining binding (TYK2 JH2; cell-free assay; competition with immobilised ligand; 1 µM): 100%
Nc1ncc(-c2nc(N3CCOCC3)nc(N3CCOCC3)n2)c(C(F)F)n1 — remaining binding (TYK2 JH2; binding; competition with immobilised ligand; 10 µM): 15%
Cc1nn(C)cc1-c1nc2c(N3CCN(Cc4ccc(Cl)cc4)CC3)c(Cl)cnc2[nH]1 — remaining binding (TYK2 JH2; binding; competition with immobilised ligand; 1 µM): 100%
Cn1cc(-c2cc(F)cc(N3CCn4c(cc5c4CCCC5)C3=O)c2CO)cc(Nc2ccc(N3CCN(C4COC4)CC3)cn2)c1=O — inhibition (TYK2; enzyme activity; inhibitor; 0.1 µM): 1%
N#CC1(c2ccccn2)CCN(Cc2cc(C(=O)O)c(=O)n3ccccc23)CC1 — remaining binding (TYK2 JH2; cell-free assay; competition with immobilised ligand; 1 µM): 93%
O=c1[nH]c2ccccc2n1C1CCN(Cc2ccc(-c3[nH]c4cc5ncnc5cc4nc3-c3ccccc3)cc2)CC1 — remaining signal (TYK2; cell-free assay; 0.5 µM): 101%
Cn1cc(-c2cccc(N3CCc4c(sc5c4CC(C)(C)C5)C3=O)c2CO)cc(Nc2ccncn2)c1=O — inhibition (TYK2; enzyme activity; inhibitor; 1 µM): 3%
CC(C)(C)c1cc(C=C(C#N)C#N)cc(Br)c1O — remaining activity (TYK2; enzyme activity; inhibitor; 0.5 µM): 61.3%
COc1ncccc1-c1cnn2ccc(N3CCN(C(=O)OC(C)C)CC3)nc12 — remaining binding (TYK2; binding; competition with immobilised ligand; 1 µM): 76%
